Data: paper PMC6039207 (Clinical and Translational Science, 2018)
Marks after values point to notes of the source that are not given here.

Assays:
[1] = JNJ-42165279 plasma and urine pharmacokinetics, MAD study; format: in vivo, human
In short: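 Plasma and urine samples were taken from healthy volunteers given oral test compound once daily for 10 days (10–100 mg cohorts). Plasma was assayed by validated LC/MS/MS, with profiles over 0–24 h on day 1 and 0–96 h on day 10. PK parameters came from noncompartmental analysis. Accumulation ratios compared day 10 with day 1.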

[2] = JNJ-42165279 concentration in CSF, MAD study; format: in vivo, human; settings: after 7 days
In short: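 Test compound in CSF was quantified by a validated LC/MS/MS method after 7 days of once-daily oral dosing in healthy volunteers: 10 mg young men, 25 mg young men, and 100 mg elderly (men only). Values were related to plasma concentrations at Cmax on day 10.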

[3] = plasma protein binding; format: in vitro ADME; settings: humans, estimated
[4] = target: T1, FAAH (Homo sapiens, UniProt O00519); experiment: FAAH activity in leukocytes; format: in vivo
T1 sequence (O00519 1-579): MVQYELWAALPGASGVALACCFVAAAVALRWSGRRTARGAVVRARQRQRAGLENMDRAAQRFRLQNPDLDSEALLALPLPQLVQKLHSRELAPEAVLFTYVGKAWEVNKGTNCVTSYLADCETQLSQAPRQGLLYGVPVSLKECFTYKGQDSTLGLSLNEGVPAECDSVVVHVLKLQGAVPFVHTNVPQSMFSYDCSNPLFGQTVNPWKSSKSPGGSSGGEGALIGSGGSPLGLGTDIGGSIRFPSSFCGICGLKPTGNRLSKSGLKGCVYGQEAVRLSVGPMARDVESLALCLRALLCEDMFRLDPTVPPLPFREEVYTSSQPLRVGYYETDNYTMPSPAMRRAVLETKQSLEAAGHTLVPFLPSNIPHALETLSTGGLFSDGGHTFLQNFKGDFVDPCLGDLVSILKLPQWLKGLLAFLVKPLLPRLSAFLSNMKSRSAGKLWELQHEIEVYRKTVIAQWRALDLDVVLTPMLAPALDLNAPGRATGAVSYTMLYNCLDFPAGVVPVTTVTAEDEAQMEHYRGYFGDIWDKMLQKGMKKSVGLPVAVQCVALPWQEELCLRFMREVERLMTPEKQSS
In short: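 Leukocyte FAAH activity was assayed in healthy volunteers dosed orally once daily for 10 days (10–100 mg cohorts, placebo controls). It was expressed as percent of predose activity. Sampling ran 0–24 h postdose on day 1 and 0–96 h after the day-10 dose. In the PET study, leukocytes were also sampled at scan midpoint, about 4 h 45 min postdose.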

[5] = tested on: plasma FAA (AEA, OEA, PEA); experiment: FAA concentrations in plasma; format: in vivo, human
In short: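 Plasma AEA, OEA and PEA were followed in healthy volunteers given oral test compound (10–100 mg) or placebo once daily for 10 days, six active and two placebo per cohort. Concentration–time profiles were taken on day 1 (0–24 h postdose) and day 10 (0–96 h postdose). Mean peak values were compared with mean peak placebo values.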

[6] = tested on: CSF FAA (AA, AEA, OEA); experiment: FAA concentrations in CSF; format: in vivo, human; settings: for AEA concentration in cerebrospinal fluid / OEA concentration in cerebrospinal fluid / AA concentration in cerebrospinal fluid: young male volunteers, mean (SD)
In short: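 CSF sampled in the double-blind, placebo-controlled multiple-ascending-dose study in healthy volunteers. Oral test compound or placebo was given once daily for 10 days: 10, 25 or 75 mg in young men, 100 mg in young women, 100 mg in elderly subjects. AEA, OEA and arachidonic acid were measured predose and after 6–7 days of dosing. Values were expressed against predose or baseline.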

[7] = target: T2, brain FAAH (Homo sapiens, UniProt O00519); experiment: brain FAAH occupancy by PET with [11C]MK3168; format: in vivo
T2 sequence (O00519 1-579): T1 sequence (O00519 1-579)
In short: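 Healthy men were scanned by PET with [11C]MK3168 at baseline. In Part 2, scans followed single oral doses (2.5–100 mg range, adaptive; tracer injected 1 h postdose), with repeat doses at least 1 week apart. In Part 3, scans were 24 h after a single dose and 24 h after the last of 7 daily doses. Occupancy came from two-tissue compartment VT, baseline versus treatment.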

[8] = treatment-emergent adverse events and safety, MAD study; format: in vivo, human; settings: MAD and PET studies
In short: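 Safety covered treatment-emergent adverse events, physical examinations, laboratory tests, 12-lead ECG and vital signs. Subjects were healthy volunteers on 10 days of once-daily oral test compound (10–100 mg) or placebo, double-blind and randomized, six active and two placebo per cohort.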

[9] = behavioral evaluations; format: in vivo, human
[10] = tested on: FAAH; settings: cited from earlier work
[11] = tested on: WBC FAAH; settings: 4 mg once-daily dose more than sufficient; cited from earlier work
[12] = patients with osteoarthritis; cited from earlier work
[13] = [11C]MK3168 radiometabolite analysis and brain uptake; format: in vivo, human; settings: for standardized uptake value (SUV), gray matter regions / tracer uptake in gray matter regions: baseline
In short: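 In healthy men, the tracer was given as a slow IV bolus (356 ± 57MBq; molar activity 111 ± 67 GBq/μmol), synchronized with a 90-min list-mode PET/CT acquisition after low-dose CT for attenuation correction. Discrete arterial samples at each scan measured parent tracer and radiometabolites as the input function. Brain time-activity curves came from MRI-coregistered, template-based regions.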

[14] = tested on: human FAAH; settings: cited from earlier work
[15] = single clinical doses, healthy volunteers; cited from earlier work
[16] = day 10 vs day 1, doses 10–100 mg, range across cohorts
[17] = ∼24 h after stopping the 10 mg dosing
[18] = Predose (baseline), 10 mg cohort
[19] = Predose (baseline), 25 mg cohort
[20] = Predose (baseline), 75 mg cohort

## O=C(Nc1cnccc1Cl)N1CCN(Cc2ccc3c(c2)OC(F)(F)O3)CC1 [JNJ‐42165279]
[1]; [16]
  estimated accumulation ratio for AUC: 144–337%
  estimated accumulation ratio for Cmax: 98–156%
[1]; in vivo
  terminal half-life: 8 to 14 h
[1]; range of cohort means, 10–100 mg QD
  Mean plasma half-life: 8.14 to 14.1 h
[2]; cohort A (25 mg)
  Mean concentration of JNJ-42165279 in CSF: 8.95 ng/mL
[2]; cohort D, men only
  Mean concentration of JNJ-42165279 in CSF: 31.8 ng/mL
[2]; cohort E (10 mg)
  Mean concentration of JNJ-42165279 in CSF: 2.67 ng/mL
[2]; slightly over
  CSF concentration relative to plasma values at Cmax on day 10: over 3%
[3]
  unbound fraction: 6.4–7.5%
[4]; relative to predose values, after a single dose, 10–100 mg dose range
  FAAH activity remaining in leukocytes, mean trough: 7.85–10.4%
[4]; [17]
  FAAH activity recovered in leukocytes: ~50%
[5]; in vivo
  doses with maximal effect on plasma AEA turnover: ≥ 75 mg
[5]; lowest dose tested in the MAD study (10 mg)
  increase of plasma AEA levels: ≥ 10 fold
[5]; single doses 10–100 mg
  mean peak plasma AEA concentration versus mean peak placebo values: 5.5–10 fold
  mean peak plasma OEA and PEA concentrations versus mean peak placebo: 4.3–5.6 fold
[6]; 10 mg daily for 7 days
  increase of mean CSF AEA concentration relative to predose: ~45 fold
  increase of mean CSF OEA concentration relative to predose: ~6.6 fold
[6]; 25 mg daily for 7 days
  increase of mean CSF AEA concentration relative to predose: ~41 fold
  increase of mean CSF OEA concentration relative to predose: ~5.8 fold
[6]; 75 mg daily for 7 days
  increase of mean CSF AEA concentration relative to predose: ~77 fold
  increase of mean CSF OEA concentration relative to predose: ~7.4 fold
[6]; Day 7, 10 mg daily
  AEA concentration in cerebrospinal fluid: 12.6 (4.86)
  OEA concentration in cerebrospinal fluid: 139 (42.0)
[6]; Day 7, 25 mg daily, n=5
  AA concentration in cerebrospinal fluid: 1.44 (0.52) ^b
  AEA concentration in cerebrospinal fluid: 21.24 (7.39) ^b
  OEA concentration in cerebrospinal fluid: 116.81 (26.07) ^b
[6]; Day 7, 75 mg daily, n=5
  AA concentration in cerebrospinal fluid: 1.81 (0.72) ^b
  AEA concentration in cerebrospinal fluid: 28.88 (9.52) ^b
  OEA concentration in cerebrospinal fluid: 150.24 (34.64) ^b
[6]; [18]
  AEA concentration in cerebrospinal fluid: 0.28 (0.31)
  OEA concentration in cerebrospinal fluid: 21.2 (5.33)
[6]; [19]
  AA concentration in cerebrospinal fluid: 1.85 (0.52)
  AEA concentration in cerebrospinal fluid: 0.52 (0.16)
  OEA concentration in cerebrospinal fluid: 20.15 (10.19)
[6]; [20]
  AA concentration in cerebrospinal fluid: 2.04 (0.86)
  AEA concentration in cerebrospinal fluid: 0.38 (0.21)
  OEA concentration in cerebrospinal fluid: 20.21 (8.25)
[6]; after 7 days of dosing
  increase of AEA concentrations in CSF: 40–70 fold
[7]; 24 h after dosing with 10 mg
  occupancy of brain FAAH: 80–85%
[7]; after the first dose of 10 mg
  FAAH occupancy at trough: > 80%
[7]; in vivo
  doses giving saturation of brain FAAH occupancy: ≥ 10 mg
[7]; single doses of 2.5 and 5 mg, at estimated Cmax
  brain FAAH occupancy: lesser, although appreciable, occupancy
[7]; single doses of 10, 25, and 50 mg, at estimated Cmax
  brain FAAH occupancy: 96–98%
[7]; [17]
  brain FAAH occupancy: ≥ 80%
[8]
  deaths, serious or severe TEAEs, discontinuations due to TEAEs: No deaths, serious, or severe treatment emergent adverse event (TEAEs) or discontinuations due to TEAEs
  vital signs, ECG parameters including QTc, physical examination: no clinically significant treatment effects were observed
[9]; 100 mg, elderly volunteers, P ≤ 0.05, 4 h postdose days 1, 6, 10
  quality of working memory (QWM): significant negative treatment effect
[9]; 100 mg, women of nonchild-bearing potential
  ARCI-53 report: slight similarity to sedatives and dissimilarity to stimulants
[9]; MAD study
  treatment effect on tapping, tracking, and postural stability: No treatment effects were observed
[9]; all groups
  ARCI-53: experiences similar to marijuana or hallucinogens: no groups reported experiences similar to marijuana or hallucinogens
[10]
  affinity for human over rat FAAH: much higher affinity

## O=C(Nc1cccnn1)N1CCC(=Cc2cccc(Oc3ccc(C(F)(F)F)cn3)c2)CC1 [PF‐04457845]
[11]
  inhibition of WBC FAAH: 97%
[12]
  effect on pain perception: no effect on pain perception

## CN(C)C(=O)[C@H]1C[C@@H]1c1ccc(-c2ncn(C)c2Sc2ccc(Cl)cn2)cc1 [[^11C]MK3168]
[13]; at 20 min
  standardized uptake value (SUV), gray matter regions: ~3.0
  tracer uptake in gray matter regions: ~15 kBq/cc
[13]; at 90 min
  standardized uptake value (SUV), gray matter regions: ~2.0
  tracer uptake in gray matter regions: ~10 kBq/cc
[13]; baseline scans, 10 min postinjection
  parent tracer remaining in plasma: 30–40%
[13]; baseline scans, 60 min p.i.
  elimination of tracer from plasma: almost complete elimination
[14]
  IC50: 1 ± 0.6 nM

## CCCCCCC(C)(C)c1cc(O)c2c(c1)OC(C)(C)C1CCC(=O)CC21 (stereo not shown) [nabilone]
[15]
  effect on cognitive performance: notable impairment on cognitive performance
